Legend:
Format in all cases: functional
MCF7 = experiment: Cytotoxicity against human MCF7 cells
Summary of the method: (§1)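 Tested in a 60-cell-line human tumor panel screen; the read-out is growth inhibition, reported as GI50 for each cell line.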

MOLT-4 = experiment: Cytotoxicity against human MOLT4 cells; summary of the method: as §1
K562 = experiment: Cytotoxicity against human K562 cells; summary of the method: as §1
CAKI-1 = experiment: Cytotoxicity against human Caki1 cells; summary of the method: as §1
[1] = Cytotoxicity against human UACC257 cells
Summary of the method: (§2)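 Cell line run as part of the 60-cell-line screening panel; growth inhibition was reported as a GI50 for each line.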

TK-10 = experiment: Cytotoxicity against human TK10 cells; summary of the method: as §2
SN12C = experiment: Cytotoxicity against human SN12C cells; summary of the method: as §1
M14 = experiment: Cytotoxicity against human M14 cells; summary of the method: as §1
[2] = Cytotoxicity against human OVCAR8 cells; summary of the method: as §1
[3] = Cytotoxicity against human HCT15 cells; summary of the method: as §1
NCI-H226 = experiment: Cytotoxicity against human NCI-H226 cells; summary of the method: as §1
RXF 393 = experiment: Cytotoxicity against human RXF393 cells; summary of the method: as §1
MDA-MB-435 = experiment: Cytotoxicity against human MDA-MB-435 cells; summary of the method: as §1
[4] = Cytotoxicity against human NCI-ADR-RES cells; summary of the method: as §1
SF-539 = experiment: Cytotoxicity against human SF539 cells; summary of the method: as §1
786-0 = experiment: Cytotoxicity against human 786-0 cells; summary of the method: as §1
MDA-MB-231 = experiment: Cytotoxicity against human MDA-MB-231 cells; summary of the method: as §1
HL-60(TB) = experiment: Cytotoxicity against human HL-60(TB) cells
Summary of the method: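 Tested within the NCI 60-cell-line screen, with GI50 as the read-out. Values are the average of two independent experiments. The lowest concentration tested was 10 nM.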

[5] = Cytotoxicity against human OVCAR4 cells; summary of the method: as §1
[6] = Cytotoxicity against human EKVX cells; summary of the method: as §1
SF-268 = experiment: Cytotoxicity against human SF268 cells; summary of the method: as §1
LOX IMVI = experiment: Cytotoxicity against human LOXIMVI cells; summary of the method: as §1
[7] = read-out: pLC50 (the source's name) (converted)

COc1cc(/C=C/c2cc(OC)c3c(CC=C(C)C)c[nH]c3c2)cc2c1O[C@]1(C)CC[C@@H](O)C(C)(C)[C@H]1C2
GI50 (MCF7): 0.398 µM
LC50 (MCF7): 19.1 µM
TGI (MCF7; read-out: pTGI (converted)): 3.72 µM
GI50 (MOLT-4): 0.155 µM
CC50 (MOLT-4; [7]): > 100 µM
TGI (MOLT-4; read-out: pTGI (converted)): 0.661 µM
GI50 (K562): 0.309 µM
CC50 (K562; [7]): > 100 µM
TGI (K562; read-out: pTGI (converted)): 1.38 µM
GI50 (CAKI-1): 0.347 µM
LC50 (CAKI-1): 53.7 µM
TGI (CAKI-1; read-out: pTGI (converted)): 2.19 µM
GI50 ([1]; UACC-257): 2.09 µM
CC50 ([1]; UACC-257, read-out: pLC50 (the source's name) (converted)): 49 µM
TGI ([1]; UACC-257, read-out: pTGI (converted)): 12.9 µM
GI50 (TK-10): 2.75 µM
LC50 (TK-10): 66.1 µM
TGI (TK-10; read-out: pTGI (converted)): 17.4 µM
GI50 (SN12C): 2.51 µM
LC50 (SN12C): 52.5 µM
TGI (SN12C; read-out: pTGI (converted)): 19.1 µM
GI50 (M14): 0.525 µM
CC50 (M14; [7]): 46.8 µM
TGI (M14; read-out: pTGI (converted)): 2.82 µM
GI50 ([2]; OVCAR-8): 3.8 µM
CC50 ([2]; OVCAR-8, read-out: pLC50 (the source's name) (converted)): 74.1 µM
TGI ([2]; OVCAR-8, read-out: pTGI (converted)): 23.4 µM
GI50 ([3]; HCT-15): 0.174 µM
CC50 ([3]; HCT-15, read-out: pLC50 (the source's name) (converted)): 6.17 µM
TGI ([3]; HCT-15, read-out: pTGI (converted)): 1.35 µM
GI50 (NCI-H226): 2.69 µM
CC50 (NCI-H226; [7]): 32.4 µM
TGI (NCI-H226; read-out: pTGI (converted)): 9.77 µM
GI50 (RXF 393): 0.0263 µM
LC50 (RXF 393): 0.724 µM
TGI (RXF 393; read-out: pTGI (converted)): 0.105 µM
GI50 (MDA-MB-435): 0.646 µM
CC50 (MDA-MB-435; [7]): 74.1 µM
TGI (MDA-MB-435; read-out: pTGI (converted)): 9.12 µM
GI50 [4]: 2.88 µM
CC50 [4, 7]: > 100 µM
TGI ([4]; read-out: pTGI (converted)): 28.8 µM
GI50 (SF-539): 0.0501 µM
CC50 (SF-539; [7]): 2.51 µM
TGI (SF-539; read-out: pTGI (converted)): 0.309 µM
GI50 (786-0): 0.0501 µM
LC50 (concentration killing 50% of cells) (786-0): 0.891 µM
TGI (786-0; read-out: pTGI (converted)): 0.302 µM
GI50 (MDA-MB-231): 0.269 µM
LC50 (MDA-MB-231): 30.9 µM
TGI (MDA-MB-231; read-out: pTGI (converted)): 2.4 µM
GI50 (HL-60(TB)): 0.191 µM
CC50 (HL-60(TB); [7]): 85.1 µM
TGI (HL-60(TB); read-out: pTGI (converted)): 2.45 µM
GI50 ([5]; OVCAR-4): 2.45 µM
CC50 ([5]; OVCAR-4, read-out: pLC50 (the source's name) (converted)): > 100 µM
TGI ([5]; OVCAR-4, read-out: pTGI (converted)): 33.1 µM
GI50 [6]: 0.832 µM
CC50 [6, 7]: > 100 µM
TGI ([6]; read-out: pTGI (converted)): 6.61 µM
GI50 (SF-268): 1.12 µM
CC50 (SF-268; [7]): 91.2 µM
TGI (SF-268; read-out: pTGI (converted)): 14.5 µM
GI50 (LOX IMVI): 0.295 µM
CC50 (LOX IMVI; [7]): 4.47 µM
